Measured values reported in ChEMBL document CHEMBL4196188, “GEX1A, a Polyketide from Streptomyces chromofuscus, Corrects the Cellular Defects Associated with Niemann-Pick Type C1 in Human Fibroblasts” (J Nat Prod, 2018).
The source made the active and inactive calls. No cut-off for these calls is given here.

Experiments:
[1] = biological target: Splicing factor 3B subunit 1 (Homo sapiens) (UniProt O75533); assay: Binding affinity to SAP155 in human GM18407 cells harboring NPC1 R404Q/M1142T mutant assessed as restoration of cholesterol trafficking at 0.001 to 5 uM after 48 hrs by filipin-staining based fluorescence microscopic analysis; format: cell-based
[2] = biological target: Splicing factor 3B subunit 1 (Homo sapiens) (UniProt O75533); assay: Binding affinity to SAP155 in human GM18453 cells harboring NPC1 mutant assessed as restoration of cholesterol trafficking at 50 nM after 48 hrs by filipin-staining based fluorescence microscopic analysis; format: cell-based
Procedure, shortened: (§1)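 GM18453 NPC1-mutant fibroblasts were exposed for 48 h to 1 nM–5 μM compound, with DMSO vehicle and SAHA (5 μM) positive control. Cells were fixed, stained with filipin for unesterified cholesterol, and imaged by automated fluorescence microscopy. Filipin area sum per cell count was taken from four images per condition across four independent replicates.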

[3] = Stability in human liver microsomes; format: ADME, microsome
[4] = biological target: Splicing factor 3B subunit 1 (Homo sapiens) (UniProt O75533); assay: Binding affinity to SAP155 in human GM18453 cells harboring NPC1 mutant assessed as increase in 180 kDa NPC1 protein expression at 50 nM measured after 48 hrs by Western blot analysis; format: cell-based
Procedure, shortened: (§2)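 GM18453 fibroblasts were treated 48 h at 37°C, 5% CO2 with 50 nM compound, SAHA 5 μM or DMSO 0.1% v/v, then lysed in RIPA with protease inhibitors. 25–50 μg protein was run on 4–20% SDS-PAGE, blotted to PVDF and probed with rabbit polyclonal C-terminal anti-NPC1 (1:1000, overnight, 4°C). Detection used HRP anti-rabbit and ECL film.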

[5] = biological target: Splicing factor 3B subunit 1 (Homo sapiens) (UniProt O75533); assay: Binding affinity to SAP155 in human GM18453 cells harboring NPC1 mutant assessed as increase in 120 kDa NPC1 protein expression at 50 nM measured after 48 hrs by Western blot analysis; format: cell-based; procedure, shortened: as §2
[6] = Stability in mouse liver microsomes; format: ADME, microsome
[7] = biological target: Splicing factor 3B subunit 1 (Homo sapiens) (UniProt O75533); assay: Binding affinity to SAP155 in human GM18453 cells harboring NPC1 mutant assessed as increase in 100 kDa NPC1 protein expression at 50 nM pretreated for 48 hrs followed by endoglycosidase H addition and measured after overnight incubation by Western blot analysis relative to control; format: cell-based
Procedure, shortened: (§3)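 GM18453 fibroblasts were exposed 48 h to 50 nM compound, SAHA 5 μM or DMSO 0.1%. 25 μg lysate was denatured 10 min at 65°C, digested with Endo H (1000 U) about 18 h at 37°C, then run on SDS-PAGE. Blots were probed with rabbit anti-NPC1. Isoforms were quantified by densitometry against DMSO control across four independent experiments.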

[8] = biological target: Splicing factor 3B subunit 1 (Homo sapiens) (UniProt O75533); assay: Binding affinity to SAP155 in human GM18453 cells harboring NPC1 mutant assessed as increase in 250 kDa NPC1 protein expression at 50 nM pretreated for 48 hrs followed by endoglycosidase H addition and measured after overnight incubation by Western blot analysis; format: cell-based; procedure, shortened: as §3
[9] = Protein binding in human plasma; format: ADME, cell-free
[10] = Aqueous solubility of the compound in HBSS solution; format: physicochemical; conditions: buffer
[11] = Cytotoxicity against human GM18453 cells harboring NPC1 mutant assessed as effect on cell shape at 5 uM; format: cell-based; procedure, shortened: as §1
[12] = biological target: Splicing factor 3B subunit 1 (Homo sapiens) (UniProt O75533); assay: Binding affinity to SAP155 in human GM18453 cells harboring NPC1 mutant assessed as increase in 120 kDa NPC1 protein expression at 50 nM pretreated for 48 hrs followed by PNGaseF addition and measured after overnight incubation by Western blot analysis; format: cell-based
Procedure, shortened: (§4)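 After 48 h exposure of GM18453 fibroblasts to 50 nM compound (controls SAHA 5 μM, DMSO 0.1%), 25 μg lysate with SDS, DTT and Tris-HCl pH 8 was digested with PNGase F (1000 U) about 18 h at 37°C. Samples were immunoblotted with rabbit anti-NPC1, and isoforms were quantified by densitometry over four independent experiments.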

[13] = Permeability in human Caco2 cells; format: ADME, cell-based; conditions: caco-2
[14] = biological target: Splicing factor 3B subunit 1 (Homo sapiens) (UniProt O75533); assay: Binding affinity to SAP155 in human GM18453 cells harboring NPC1 mutant assessed as increase in 100 kDa NPC1 protein expression at 50 nM measured after 48 hrs by Western blot analysis; format: cell-based; procedure, shortened: as §2
[15] = Cytotoxicity against human GM18453 cells harboring NPC1 mutant assessed as effect on nuclei shape at 5 uM; format: cell-based; procedure, shortened: as §1
[16] = Mean residence time in ICR mouse at 2 mg/kg by LC-MS/MS analysis; format: ADME, organism-based; conditions: in vivo
[17] = biological target: Splicing factor 3B subunit 1 (Homo sapiens) (UniProt O75533); assay: Binding affinity to SAP155 in human GM18453 cells harboring NPC1 mutant assessed as increase in 180 kDa NPC1 protein expression at 50 nM pretreated for 48 hrs followed by endoglycosidase H addition and measured after overnight incubation by Western blot analysis; format: cell-based; procedure, shortened: as §3
[18] = biological target: Splicing factor 3B subunit 1 (Homo sapiens) (UniProt O75533); assay: Binding affinity to SAP155 in human GM18453 cells harboring NPC1 mutant assessed as increase in 180 kDa NPC1 protein expression at 50 nM pretreated for 48 hrs followed by PNGaseF addition and measured after overnight incubation by Western blot analysis; format: cell-based; procedure, shortened: as §4
[19] = Protein binding in mouse plasma; format: ADME, cell-free
[20] = Aqueous solubility of the compound in pH 7.4 buffer; format: physicochemical

Splicing factor 3B subunit 1 (Homo sapiens), sequence (O75533 whole entry, canonical isoform): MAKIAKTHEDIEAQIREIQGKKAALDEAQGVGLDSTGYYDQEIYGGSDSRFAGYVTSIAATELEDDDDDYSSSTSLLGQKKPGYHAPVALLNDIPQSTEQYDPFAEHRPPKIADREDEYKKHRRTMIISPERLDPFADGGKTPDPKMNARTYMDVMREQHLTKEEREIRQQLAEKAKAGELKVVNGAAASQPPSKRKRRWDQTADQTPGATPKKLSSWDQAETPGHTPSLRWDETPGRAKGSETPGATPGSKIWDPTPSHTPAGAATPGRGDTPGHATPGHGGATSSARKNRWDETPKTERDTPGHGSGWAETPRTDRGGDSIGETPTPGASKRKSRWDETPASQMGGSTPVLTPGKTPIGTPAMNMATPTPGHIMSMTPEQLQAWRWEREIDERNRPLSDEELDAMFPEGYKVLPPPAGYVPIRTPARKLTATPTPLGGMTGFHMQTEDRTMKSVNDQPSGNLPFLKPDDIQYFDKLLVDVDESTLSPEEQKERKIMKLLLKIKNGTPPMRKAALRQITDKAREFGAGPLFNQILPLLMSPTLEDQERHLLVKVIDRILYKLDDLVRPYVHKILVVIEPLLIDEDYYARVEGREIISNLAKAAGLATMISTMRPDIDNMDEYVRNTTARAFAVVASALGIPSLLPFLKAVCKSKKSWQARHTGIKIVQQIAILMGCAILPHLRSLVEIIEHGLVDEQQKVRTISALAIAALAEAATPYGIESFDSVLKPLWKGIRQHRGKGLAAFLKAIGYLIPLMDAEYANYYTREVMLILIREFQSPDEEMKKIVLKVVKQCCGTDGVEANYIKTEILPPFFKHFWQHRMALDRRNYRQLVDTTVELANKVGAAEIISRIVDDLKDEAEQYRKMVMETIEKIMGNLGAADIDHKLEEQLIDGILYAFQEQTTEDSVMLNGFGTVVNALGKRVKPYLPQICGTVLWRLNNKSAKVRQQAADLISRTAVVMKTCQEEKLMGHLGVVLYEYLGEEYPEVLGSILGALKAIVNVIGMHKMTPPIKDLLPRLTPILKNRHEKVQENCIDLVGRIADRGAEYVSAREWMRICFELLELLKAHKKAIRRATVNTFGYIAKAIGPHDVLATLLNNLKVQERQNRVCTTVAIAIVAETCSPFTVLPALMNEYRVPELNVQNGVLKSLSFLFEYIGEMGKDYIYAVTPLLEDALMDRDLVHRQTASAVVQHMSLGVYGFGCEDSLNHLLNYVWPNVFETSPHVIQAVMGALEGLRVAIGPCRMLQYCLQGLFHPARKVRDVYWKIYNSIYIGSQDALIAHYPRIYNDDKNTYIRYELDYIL

**Q.** Which Activity [1] does the source give for `COC(=O)C[C@H]1CC[C@H](C)[C@@H](/C(C)=C/C=C/[C@@H](C)C[C@@]2(C)O[C@@H]2[C@H](C)[C@@H](OC)C(C)=O)O1` here?
**A.** inactive

**Q.** What about the Activity [2] of the same compound?
**A.** Active

**Q.** Which results are given for `COC(=O)C[C@H]1CC[C@H](C)[C@@H](/C(C)=C/C=C/[C@@H](C)C[C@@]2(C)O[C@@H]2[C@H](C)[C@@H](OC)[C@@H](C)O)O1`?
**A.** Activity [1]: inactive; Activity [2]: Active

**Q.** For `CO[C@H]([C@@H](C)[C@H]1O[C@]1(C)C[C@H](C)/C=C/C=C(\C)[C@H]1O[C@@H](CC(=O)O)CC[C@@H]1C)[C@@H](C)O`, which Stability [3] is on record?
**A.** Stable

**Q.** What about the Activity [4] of the same compound?
**A.** Active

**Q.** And the Activity [5]?
**A.** Active

**Q.** What about the Stability [6] of the same compound?
**A.** Stable

**Q.** What about the fold change (FC) [7] of the same compound?
**A.** 1.5

**Q.** And the Activity [8]?
**A.** inactive

**Q.** What about the PB [9] of the same compound?
**A.** Active

**Q.** And the solubility [10]?
**A.** Soluble

**Q.** And the Activity [11]?
**A.** Toxic

**Q.** What about the Activity [1] of the same compound?
**A.** inactive

**Q.** And the Activity [12]?
**A.** Active

**Q.** What about the permeability [13] of the same compound?
**A.** Permeable

**Q.** And the Activity [14]?
**A.** Active

**Q.** And the Activity [15]?
**A.** Toxic

**Q.** What about the Activity [2] of the same compound?
**A.** Active

**Q.** What about the MRT [16] of the same compound?
**A.** 4.53 h

**Q.** And the Activity [17]?
**A.** inactive

**Q.** What about the Activity [18] of the same compound?
**A.** inactive

**Q.** What about the PB [19] of the same compound?
**A.** Active

**Q.** And the solubility [20]?
**A.** Soluble

**Q.** What does the source list for `COC(=O)C[C@H]1CC[C@H](C)[C@@H](/C(C)=C/C=C/[C@@H](C)C[C@@]2(C)O[C@@H]2[C@H](C)[C@@H](OC)[C@@H](C)OC(C)=O)O1`?
**A.** Activity [1]: inactive; Activity [2]: Active
